The target in experiment [1] is Serine/threonine-protein kinase mTOR (Homo sapiens) (UniProt P42345). The experiment in a line: Inhibition of FRAP ATP labeling site in human A-375 cells at 0.05 uM by KiNativ Profiling analysis relative to control. The format is cell-based.
Experiment [2] addresses Atypical kinase COQ8A, mitochondrial (Homo sapiens) (UniProt Q8NI60). Kind of experiment: Inhibition of ADCK3 (unknown origin) at 1 uM by Ambit Kinomescan binding assay relative to control.
Experiment [3] deals with Mitogen-activated protein kinase 9 (Homo sapiens, UniProt P45984). The experiment in a line: Inhibition of JNK2 (unknown origin) at 1 uM by Ambit Kinomescan binding assay relative to control.
For experiment [4], the target named is 5'-AMP-activated protein kinase catalytic subunit alpha-1 (Homo sapiens) (UniProt Q13131). Kind of experiment: Inhibition of AMPKa1 Lys2 labeling site in human A-375 cells at 0.5 uM by KiNativ Profiling analysis relative to control. The experiment is classed as cell-based. An outline of the steps:
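Intact A375 melanoma cells were treated with compound at 5 or 0.5 μM, then lysed. Lysate kinases were labeled with a lysine-reactive ATP or ADP-biotin probe (KiNativ). Inhibition is read as protection of each kinase labeling site from probe labeling.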

For experiment [5], the target named is T1, Dual specificity mitogen-activated protein kinase kinase 4 (Homo sapiens) (UniProt P45985).
T1 sequence (whole entry): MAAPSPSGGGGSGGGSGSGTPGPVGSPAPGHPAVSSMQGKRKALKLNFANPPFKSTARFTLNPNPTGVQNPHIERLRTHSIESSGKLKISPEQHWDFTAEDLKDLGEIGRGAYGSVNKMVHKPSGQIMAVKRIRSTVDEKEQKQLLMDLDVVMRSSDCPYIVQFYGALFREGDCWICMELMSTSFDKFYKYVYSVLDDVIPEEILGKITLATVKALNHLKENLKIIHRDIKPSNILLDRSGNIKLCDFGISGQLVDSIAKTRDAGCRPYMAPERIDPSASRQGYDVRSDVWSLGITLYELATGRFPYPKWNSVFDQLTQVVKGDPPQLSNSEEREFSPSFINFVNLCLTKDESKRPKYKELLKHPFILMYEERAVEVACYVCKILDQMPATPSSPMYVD
The experiment in a line: Inhibition of MAP2K4 Lys1 labeling site in human A-375 cells at 0.5 uM by KiNativ Profiling analysis relative to control. The format is cell-based.

The target of experiment [6] is Vascular endothelial growth factor receptor 1 (Homo sapiens) (UniProt P17948). The experiment in a line: Inhibition of FLT1 (unknown origin) at 10 uM by Ambit Kinomescan binding assay relative to control; values are per cent of control.
In experiment [7] the target is T2, Phosphatidylinositol 5-phosphate 4-kinase type-2 beta (Homo sapiens) (UniProt P78356).
T2 sequence (whole entry): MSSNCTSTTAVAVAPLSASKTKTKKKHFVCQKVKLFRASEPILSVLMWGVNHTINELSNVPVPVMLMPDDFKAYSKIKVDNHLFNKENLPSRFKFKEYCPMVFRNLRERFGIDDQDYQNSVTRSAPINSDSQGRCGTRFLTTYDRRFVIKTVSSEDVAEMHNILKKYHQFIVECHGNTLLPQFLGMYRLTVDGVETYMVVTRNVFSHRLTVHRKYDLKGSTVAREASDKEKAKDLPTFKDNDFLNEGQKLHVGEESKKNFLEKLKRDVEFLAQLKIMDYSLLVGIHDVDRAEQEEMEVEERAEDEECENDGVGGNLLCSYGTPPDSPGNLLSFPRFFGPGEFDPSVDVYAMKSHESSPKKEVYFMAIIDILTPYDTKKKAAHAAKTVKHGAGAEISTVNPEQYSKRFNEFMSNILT
Kind of experiment: Inhibition of PIP4K2B ATP labeling site harbouring AKDLPTFKDNDFLNEGQK in human Huh-7 cell lysate at 1 uM by KiNativ Profiling analysis relative to control. The format is subcellular.

For experiment [8], the target named is T3, Mitogen-activated protein kinase kinase kinase 2 (Homo sapiens) (UniProt Q9Y2U5).
T3 sequence (whole entry): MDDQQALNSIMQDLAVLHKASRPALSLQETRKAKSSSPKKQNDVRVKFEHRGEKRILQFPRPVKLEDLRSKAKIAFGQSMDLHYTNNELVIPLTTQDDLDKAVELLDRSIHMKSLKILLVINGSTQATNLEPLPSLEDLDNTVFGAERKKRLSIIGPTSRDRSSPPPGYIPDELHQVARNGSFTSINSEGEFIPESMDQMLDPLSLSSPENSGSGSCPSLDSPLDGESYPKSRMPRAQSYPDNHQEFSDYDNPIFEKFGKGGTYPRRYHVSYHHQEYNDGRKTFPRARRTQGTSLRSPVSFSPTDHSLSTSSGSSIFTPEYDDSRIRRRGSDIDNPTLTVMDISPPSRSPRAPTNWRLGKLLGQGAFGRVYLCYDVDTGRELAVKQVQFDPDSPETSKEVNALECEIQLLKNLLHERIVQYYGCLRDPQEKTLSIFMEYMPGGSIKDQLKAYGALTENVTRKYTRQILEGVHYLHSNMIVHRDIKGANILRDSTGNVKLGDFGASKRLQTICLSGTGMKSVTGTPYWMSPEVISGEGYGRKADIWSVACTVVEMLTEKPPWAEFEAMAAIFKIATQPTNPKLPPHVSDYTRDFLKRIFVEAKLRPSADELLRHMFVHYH
The experiment in a line: Inhibition of MAP3K2 Lys2 labeling site in human Huh-7 cell lysate at 1 uM by KiNativ Profiling analysis relative to control. The experiment is classed as subcellular.

Experiment [9] deals with Calcium/calmodulin-dependent protein kinase type II subunit delta (Homo sapiens) (UniProt Q13557). The experiment in a line: Inhibition of CaMK2d Lys2 labeling site in human Huh-7 cells at 1 uM by KiNativ Profiling analysis relative to control. The format is cell-based.
Experiment [10] has as its target Phosphatidylinositol 4,5-bisphosphate 3-kinase catalytic subunit beta isoform (Homo sapiens) (UniProt P42338). The experiment in a line: Inhibition of PIK3CB ATP labeling site harbouring VFGEDSVGVIFKNGDDLRQDMLTLQMLR in human Huh-7 cells at 1 uM by KiNativ Profiling analysis relative to control. The format is cell-based.
Experiment [11] addresses Cyclin-dependent kinase 13 (Homo sapiens) (UniProt Q14004). The experiment in a line: Inhibition of CHED Lys2 labeling site harbouring DIKCSNILLNNR in human Huh-7 cell lysate at 1 uM by KiNativ Profiling analysis relative to control. The format is subcellular.
The target of experiment [12] is Serine/threonine-protein kinase ATR (Homo sapiens) (UniProt Q13535). The experiment in a line: Inhibition of ATR ATP labeling site in human Huh-7 cell lysate at 1 uM by KiNativ Profiling analysis relative to control. The experiment is classed as subcellular.

A word on the inhibition: it is the drop in the measured response relative to a control, in per cent.

Phosphatidylinositol 4,5-bisphosphate 3-kinase catalytic subunit beta isoform (Homo sapiens), sequence (P42338 whole entry, looked up, canonical isoform): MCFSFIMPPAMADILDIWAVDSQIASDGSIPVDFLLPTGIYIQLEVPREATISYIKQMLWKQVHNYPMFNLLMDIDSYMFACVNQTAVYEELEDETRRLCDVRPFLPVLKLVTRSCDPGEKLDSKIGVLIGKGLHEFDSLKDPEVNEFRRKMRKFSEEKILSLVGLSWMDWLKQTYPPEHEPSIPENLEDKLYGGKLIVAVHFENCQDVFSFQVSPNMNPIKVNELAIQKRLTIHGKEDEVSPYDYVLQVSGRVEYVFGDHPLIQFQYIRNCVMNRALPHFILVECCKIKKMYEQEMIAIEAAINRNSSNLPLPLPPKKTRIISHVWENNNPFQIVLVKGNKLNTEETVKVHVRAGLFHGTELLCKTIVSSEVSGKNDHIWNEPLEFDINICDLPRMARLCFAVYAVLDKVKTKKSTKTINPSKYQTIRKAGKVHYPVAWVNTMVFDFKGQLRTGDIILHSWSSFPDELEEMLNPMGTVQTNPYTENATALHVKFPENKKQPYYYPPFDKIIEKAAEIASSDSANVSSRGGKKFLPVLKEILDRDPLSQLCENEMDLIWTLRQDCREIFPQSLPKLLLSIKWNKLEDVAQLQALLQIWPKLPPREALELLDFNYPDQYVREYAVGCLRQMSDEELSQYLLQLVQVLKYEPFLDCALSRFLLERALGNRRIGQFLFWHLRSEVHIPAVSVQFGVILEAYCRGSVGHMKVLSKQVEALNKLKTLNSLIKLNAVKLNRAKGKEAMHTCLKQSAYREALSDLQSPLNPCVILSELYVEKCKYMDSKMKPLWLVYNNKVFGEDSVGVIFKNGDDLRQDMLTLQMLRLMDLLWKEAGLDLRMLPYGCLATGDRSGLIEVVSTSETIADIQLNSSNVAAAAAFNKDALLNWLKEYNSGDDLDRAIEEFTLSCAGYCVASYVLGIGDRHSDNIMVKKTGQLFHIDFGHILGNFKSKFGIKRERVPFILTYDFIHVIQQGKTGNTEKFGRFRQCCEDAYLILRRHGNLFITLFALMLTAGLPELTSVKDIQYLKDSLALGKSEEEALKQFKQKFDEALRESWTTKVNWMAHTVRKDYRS
Atypical kinase COQ8A, mitochondrial (Homo sapiens), sequence (Q8NI60 163-647 limits assumed): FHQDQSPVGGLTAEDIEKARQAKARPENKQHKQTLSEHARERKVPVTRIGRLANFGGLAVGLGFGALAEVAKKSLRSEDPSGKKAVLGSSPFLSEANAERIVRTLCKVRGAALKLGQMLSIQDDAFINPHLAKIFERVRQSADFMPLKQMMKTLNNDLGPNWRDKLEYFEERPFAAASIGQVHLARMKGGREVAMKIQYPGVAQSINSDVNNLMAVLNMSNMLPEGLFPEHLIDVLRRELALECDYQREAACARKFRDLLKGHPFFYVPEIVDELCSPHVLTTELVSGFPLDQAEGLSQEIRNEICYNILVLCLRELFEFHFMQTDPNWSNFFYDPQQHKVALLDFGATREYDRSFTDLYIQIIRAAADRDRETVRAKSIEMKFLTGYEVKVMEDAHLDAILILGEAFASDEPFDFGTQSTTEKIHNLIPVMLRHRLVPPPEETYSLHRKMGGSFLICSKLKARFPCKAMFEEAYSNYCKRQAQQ
Serine/threonine-protein kinase ATR (Homo sapiens), sequence (Q13535 whole entry, looked up): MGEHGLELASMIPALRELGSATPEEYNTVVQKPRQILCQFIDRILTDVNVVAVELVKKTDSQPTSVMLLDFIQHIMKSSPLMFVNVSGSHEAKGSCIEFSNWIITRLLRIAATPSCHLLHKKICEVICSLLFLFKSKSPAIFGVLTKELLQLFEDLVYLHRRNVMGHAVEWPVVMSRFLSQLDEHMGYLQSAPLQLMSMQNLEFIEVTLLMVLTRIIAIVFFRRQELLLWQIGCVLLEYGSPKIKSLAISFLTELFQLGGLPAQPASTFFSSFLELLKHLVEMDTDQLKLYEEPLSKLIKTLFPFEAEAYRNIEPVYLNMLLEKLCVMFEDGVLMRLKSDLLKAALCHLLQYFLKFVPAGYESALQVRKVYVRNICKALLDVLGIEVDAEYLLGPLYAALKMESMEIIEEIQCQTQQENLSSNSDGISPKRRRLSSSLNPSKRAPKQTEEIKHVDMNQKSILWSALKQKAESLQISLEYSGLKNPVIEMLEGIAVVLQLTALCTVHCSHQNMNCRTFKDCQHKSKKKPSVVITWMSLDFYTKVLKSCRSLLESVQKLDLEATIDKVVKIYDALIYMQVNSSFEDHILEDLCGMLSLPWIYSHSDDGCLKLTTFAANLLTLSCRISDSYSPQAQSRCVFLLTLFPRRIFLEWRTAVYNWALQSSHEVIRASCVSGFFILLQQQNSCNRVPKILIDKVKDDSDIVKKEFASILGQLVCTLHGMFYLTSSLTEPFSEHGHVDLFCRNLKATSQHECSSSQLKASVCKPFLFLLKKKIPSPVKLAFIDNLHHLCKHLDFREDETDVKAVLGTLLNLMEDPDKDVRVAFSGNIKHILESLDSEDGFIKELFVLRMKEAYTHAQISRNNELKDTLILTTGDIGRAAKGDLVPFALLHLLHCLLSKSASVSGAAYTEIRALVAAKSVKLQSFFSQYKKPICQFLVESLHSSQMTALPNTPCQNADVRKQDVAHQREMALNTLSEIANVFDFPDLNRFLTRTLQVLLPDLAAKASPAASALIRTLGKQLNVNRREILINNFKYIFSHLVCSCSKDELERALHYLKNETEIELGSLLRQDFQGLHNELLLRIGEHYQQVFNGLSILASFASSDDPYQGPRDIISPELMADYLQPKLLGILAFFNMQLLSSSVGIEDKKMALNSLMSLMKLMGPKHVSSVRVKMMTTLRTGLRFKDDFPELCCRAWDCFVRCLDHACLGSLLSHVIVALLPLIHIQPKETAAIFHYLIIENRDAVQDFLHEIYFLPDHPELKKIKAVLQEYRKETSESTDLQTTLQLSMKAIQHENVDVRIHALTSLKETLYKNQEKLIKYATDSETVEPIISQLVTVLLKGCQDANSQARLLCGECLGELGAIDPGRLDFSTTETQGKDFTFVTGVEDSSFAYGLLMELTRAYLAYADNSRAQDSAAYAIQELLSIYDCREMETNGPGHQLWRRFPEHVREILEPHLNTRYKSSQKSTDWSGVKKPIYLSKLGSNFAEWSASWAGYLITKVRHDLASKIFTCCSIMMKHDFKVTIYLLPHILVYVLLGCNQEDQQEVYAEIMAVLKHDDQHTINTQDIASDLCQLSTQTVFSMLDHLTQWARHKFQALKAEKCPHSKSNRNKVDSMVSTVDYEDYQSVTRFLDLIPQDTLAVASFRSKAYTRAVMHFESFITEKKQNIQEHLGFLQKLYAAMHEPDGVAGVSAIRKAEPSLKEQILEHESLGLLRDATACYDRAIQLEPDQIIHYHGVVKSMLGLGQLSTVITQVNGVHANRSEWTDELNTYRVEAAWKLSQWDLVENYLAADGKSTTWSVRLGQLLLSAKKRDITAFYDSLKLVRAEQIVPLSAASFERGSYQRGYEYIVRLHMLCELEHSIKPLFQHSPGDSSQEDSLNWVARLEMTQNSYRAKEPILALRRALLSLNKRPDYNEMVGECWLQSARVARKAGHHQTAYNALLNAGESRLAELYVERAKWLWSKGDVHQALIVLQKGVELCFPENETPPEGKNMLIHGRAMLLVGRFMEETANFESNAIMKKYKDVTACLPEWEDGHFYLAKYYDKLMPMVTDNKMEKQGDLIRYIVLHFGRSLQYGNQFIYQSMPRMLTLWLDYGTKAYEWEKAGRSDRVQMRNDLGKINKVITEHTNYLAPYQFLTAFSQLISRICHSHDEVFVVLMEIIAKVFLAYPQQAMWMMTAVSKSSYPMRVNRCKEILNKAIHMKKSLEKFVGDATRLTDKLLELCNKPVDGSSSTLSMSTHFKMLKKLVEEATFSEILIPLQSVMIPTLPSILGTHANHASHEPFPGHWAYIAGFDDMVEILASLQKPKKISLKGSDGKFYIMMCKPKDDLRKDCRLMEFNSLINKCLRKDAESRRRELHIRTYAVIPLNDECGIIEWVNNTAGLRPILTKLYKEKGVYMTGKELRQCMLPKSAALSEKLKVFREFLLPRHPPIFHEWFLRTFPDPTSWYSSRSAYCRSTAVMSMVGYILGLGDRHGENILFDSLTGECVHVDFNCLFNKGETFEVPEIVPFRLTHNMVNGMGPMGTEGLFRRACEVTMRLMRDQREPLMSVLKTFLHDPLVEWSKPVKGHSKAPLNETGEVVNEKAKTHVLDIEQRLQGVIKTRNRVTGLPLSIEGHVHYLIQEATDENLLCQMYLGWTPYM
Calcium/calmodulin-dependent protein kinase type II subunit delta (Homo sapiens), sequence (Q13557 whole entry, canonical isoform): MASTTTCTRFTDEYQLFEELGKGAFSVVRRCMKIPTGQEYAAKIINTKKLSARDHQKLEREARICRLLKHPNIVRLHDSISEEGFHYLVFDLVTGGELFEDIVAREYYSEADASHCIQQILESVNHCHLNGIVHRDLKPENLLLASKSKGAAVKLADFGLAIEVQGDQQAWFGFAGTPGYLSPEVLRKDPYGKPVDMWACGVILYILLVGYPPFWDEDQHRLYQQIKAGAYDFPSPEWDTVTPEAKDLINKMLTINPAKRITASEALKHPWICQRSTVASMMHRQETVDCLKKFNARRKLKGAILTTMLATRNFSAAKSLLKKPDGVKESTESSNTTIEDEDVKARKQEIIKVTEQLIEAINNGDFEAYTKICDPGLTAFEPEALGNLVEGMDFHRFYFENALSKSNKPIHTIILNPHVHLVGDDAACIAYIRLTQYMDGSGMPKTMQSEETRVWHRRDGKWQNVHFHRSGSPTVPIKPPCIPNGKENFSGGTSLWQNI
Mitogen-activated protein kinase 9, sequence (P45984 whole entry, looked up): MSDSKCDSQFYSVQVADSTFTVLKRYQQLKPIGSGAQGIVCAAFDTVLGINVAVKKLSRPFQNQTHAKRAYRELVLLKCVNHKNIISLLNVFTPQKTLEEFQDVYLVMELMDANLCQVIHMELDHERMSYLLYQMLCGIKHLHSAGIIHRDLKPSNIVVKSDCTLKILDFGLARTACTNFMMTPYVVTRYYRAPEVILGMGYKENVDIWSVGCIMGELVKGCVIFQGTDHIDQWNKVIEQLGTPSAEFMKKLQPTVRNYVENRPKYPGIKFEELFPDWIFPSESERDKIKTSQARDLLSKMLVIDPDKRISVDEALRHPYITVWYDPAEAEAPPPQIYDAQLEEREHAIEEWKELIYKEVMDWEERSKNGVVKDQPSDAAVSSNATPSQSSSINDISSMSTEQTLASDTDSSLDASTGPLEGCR

As for `CCN1CCN(Cc2ccc(NC(=O)c3ccc(C)c(/C=C/c4cnc5[nH]ccc5c4OC)c3)cc2C(F)(F)F)CC1`, the inhibition is -7.6% in experiment [1], 100% in experiment [2], 6.6% in experiment [3] and -8.2% in [4].

On to `CCN1CCN(Cc2ccc(NC(=O)c3ccc(C)c(Oc4ccnc5[nH]ccc45)c3)cc2C(F)(F)F)CC1`, for which the inhibition in [5] is -4%. Also, the percent of control in experiment [6] was 1.6%.

With `CNc1cc(Oc2cc(C(=O)Nc3cc(N4CCN(C)CC4)cc(C(F)(F)F)c3)ccc2C)ncn1`, the inhibition was -5.5% in experiment [7]; 1.9% in experiment [8]; 20.3% in [9]; 14% in experiment [10]; 14% in experiment [11]; 5.1% in [12].

Values taken from ChEMBL document CHEMBL5696442, “Discovery of type II inhibitors of TGFβ-activated kinase 1 (TAK1) and mitogen-activated protein kinase kinase kinase kinase 2 (MAP4K2)” (J Med Chem, 2015).
